Results reported in the EternaBench riboswitch data.

System: MS2 coat protein
Assay: apparent Kd, MS2 coat protein; higher = weaker binding; RNA-MaP array; FMN 200 µM where present
Procedure, shortened: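 Designs on Illumina sequencing-chip clusters, transcribed by stalled E. coli RNA polymerase, were exposed to SNAP-549-labelled MS2 coat protein in doubling steps from 0.7 or 1.5 nM up to 3 µM, without and then with constant ligand. The buffer held 100 mM Tris-HCl pH 7.5, 80 mM KCl, 4 mM MgCl2, BSA, DTT, yeast tRNA and Tween-20. Apparent Kd values are medians of filtered per-cluster binding-curve fits to green signal normalised to red-channel RNA signal and control-cluster median Fmax.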

[1] = designed as: OFF switch for flavin mononucleotide, no ligand
[2] = ligand present: flavin mononucleotide, designed as: OFF switch for flavin mononucleotide
[3] = designed as: ON switch for flavin mononucleotide, no ligand
[4] = ligand present: flavin mononucleotide, designed as: ON switch for flavin mononucleotide

Sequence	apparent Kd [1]	apparent Kd [2]	apparent Kd [3]	apparent Kd [4]
UUAGAAUUGUUAGGAUAUUAAUUAUUUUUUAGUAUGAUCUACAUGAGGAUCACCCAUGUUAAAUAUAAGAAGGAACGUUAUAUU	63.6 nM	63.6 nM	–	–
UGUGCUGAAGGAUAUGCGUAAGCUCGGUGACGAGCAGGUCUACAUGAGGAUCACCCAUGUAGAAGGUCAGUACU	15.8 nM	16 nM	–	–
AUGGUUGUCGUAGGAUAUGUAGGAUAUUCCUACAUGAGGAUCACCCAUGUUCGCAUGGAAGAAGGACAGAAGGACGAUGACCAU	–	–	1150 nM	9.7 nM
GGAUCGAGUGUGAGGAUAUGCAGGUCCUUGGAUCUGCAGAAGGCACAUGAGGAUCACCCAUGUGGAAACGGUCC	64.2 nM	567 nM	–	–
GUAUGCAAGUAGAAGGACGGAUAUUUUGAAAACGUAGGAUAUACAGAAUCAUAUCCACAUGGAUACAUGAGGAUCACCCAUGUA	12 nM	11.8 nM	–	–
UUUCGUCUCGAGAAGGUCUAUCGACAUGAGGAUCACCCAUGUUGCCAUGGAAGGAUAUCGAAGGCAGCACGGGAAAUAGUCCGG	–	–	78.3 nM	14 nM
AGGAAACAUGAGGAUCACCCAUGUGAGGAUAUUUGAAAGAAAAGAAAAGAAAGAAGAAGAAGAAGGCACAAGAA	32.4 nM	35.5 nM	–	–
AAGUCGUGAGGAUAUACAUGGAUAUACAUUUAUGUAAAACUACAUGAGGAUCACCCAUGUAGAAGGCACGAAUA	50.7 nM	128 nM	–	–
AGGCCACAAGGAUAUACAUGAGGAUCACCCAUGUAGAAAGACGUGUGGUCAUGUUCGAGUAGAAGGUGUAGCGG	12.9 nM	12.7 nM	–	–
AACUGACAUGAGGAUCACCCAUGUCAGGAUAUGACUUGAUAGAAAAUAAAAUAUCAUGUCAGAAGGGACAUGGA	23.8 nM	33.3 nM	–	–
UUGGACGUCGUAGGAUAUGUAGGAUAUUCCUACAUGAGGAUCACCCAUGUUGACAUUGAAGAAGGACAGAAGGACGAUGUCCAU	–	–	87.7 nM	5.02 nM
UUGGUACAAGGAUAUACAUGAGGAUCACCCAUGUUUGGCAUCGCGCGUAUCUCUUCAGGUAGAAGGUGUGUUGA	22.3 nM	26.5 nM	–	–
AUAUUGUGAGGAUAUGAACUUAGAAUCGAAAGAUACUAAGUUCAGAAGGCACAUGAGGAUCACCCAUGUUUCUC	86 nM	875 nM	–	–
AAAUAGUUAGGAUAUACAUGAGGAUCACCCAUGUGGACUGAUGGCGAUUGAUUUAGUGGUAGAAGGGACUCAAA	40.3 nM	58.4 nM	–	–
CCCUACACCGAGAAGGGCACGUAUUGAAGAGGGUGCCAGGAACAUCACAUGAGGAUCACCCAUGUGCAGGAUAUCGGCAGGAAC	9.41 nM	19.9 nM	–	–
UUAUGUUUUGUAGGAUAUCAUUAGUUAUGUAUUUUAAUUGAAAUUUAGAUAUGAGAAGGACAUUUACAUGAGGAUCACCCAUGU	17.4 nM	11.1 nM	–	–
UCAACCAGCGCCGGUUGAACAUGAGGAUCACCCAUGUACUCCAGAAGGCCGCCCAAGAACGGAGUGGAGGAUAUGGAAGUUCUC	–	–	75.7 nM	39.9 nM
UUGCCACAUGAGGAUCACCCAUGUGAGGAUAUGGCCUGUUUGGCGUGUGCUGGCUCUGUCAGAAGGCGCGUGGG	31.8 nM	37.5 nM	–	–
AAAUCGUCAGGAUAUGCUAGUAAAUGUUACAUUUCUUCAUAGCAGAAGGGACAUGAGGAUCACCCAUGUAAGUC	33.7 nM	45.6 nM	–	–
GUCAUCGUAUGAGGAUAUGGCACCGAAACGGUGCCAGAAGGCAUGUCAAUAGACAUGAGGAUCACCCAUGUGUUAUCGAUGGCA	–	–	116 nM	13.2 nM
UCGCUCCGUGUAGGAUAUCGCCGUUCUACUCGGCGAGAAGGACAUGAGGAUCACCCAUGUAUGUUAUUAUCACGUGUGGCGCGC	18.5 nM	29.5 nM	–	–
CUGAUGUUAGGAUAUCAGGCUGUGCGCGAAAACGGGCGGCAUGAGAAGGAACAUGAGGAUCACCCAUGUGACGG	47.3 nM	124 nM	–	–
UGGUGACGUUUCUUCUCGACAUGAGGAUCACCCAUGUAGACAGAGGAUAUCCGAGUUGCCAAUAUGGAGAAGGCUGACUGCGAA	6.6 nM	8.32 nM	–	–
